Series [1] is described as follows: Toxicity in 24 hrs post fertilized zebrafish embryo assessed as malformation of spine curvature at 50 uM measured after 24 hrs by microscopic analysis. Further details: species or system Danio rerio. Particulars: in vivo. The method in brief: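 Zebrafish embryos raised in an automated housing system at 28 °C to 24 hpf, then exposed for 24 h to test agent at 50 μM in vehicle (1% DMSO in water). Digoxin and cycloheximide at 50 μM served as positive controls, with an untreated control. Morphology was then inspected and photographed by light microscopy.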

Series [2] has as its target Sodium/potassium-transporting ATPase (Homo sapiens) (UniProt P05023+P14415+P05026+P50993+P54709+P13637+Q13733+P54710). The series can be described thus: Inhibition of Na+/K+ ATPase pump in human DU145 cells assessed as increase in intracellular calcium level at 50 uM measured after 5 hrs by Fura-2/AM dye based fluorescence assay. The series is classed as cell-based. The method in brief:
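DU-145 cells at 1×10^4 per well treated 5 h (0–50 μM), DMSO/water negative control; medium removed, loaded with 5 μM fura-2 AM then 2.5 mM probenecid; intracellular Ca2+ from emission 510 nm ratio at 340/380 nm excitation; two independent experiments.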

In the next series the test system is MDA-MB-231. Nature of the series: Cytotoxicity against human MDA-MB-231 cells assessed as reduction in cell viability measured after 72 hrs by SRB assay. Particulars: MDA-MB-231, 72 h. It counts as functional, cell-based. For orientation: Sulforhodamine B stains cellular protein and so reports cell mass.
The test system of a further series is HT-29. The series can be described thus: Cytotoxicity against human HT-29 cells assessed as reduction in cell viability measured after 72 hrs by SRB assay. Particulars: HT-29, 72 h. It counts as functional, cell-based.
A further series relates to PC-3. The series can be described thus: Cytotoxicity against human PC3 cells assessed as reduction in cell viability measured after 72 hrs by SRB assay. It counts as functional, cell-based. Particulars: PC-3, 72 h.
In another series the test system is HeLa. Nature of the series: Cytotoxicity against human HeLa cells assessed as reduction in cell viability measured after 72 hrs by SRB assay. It counts as functional, cell-based.
In another series the test system is DU-145. Nature of the series: Cytotoxicity against human DU145 cells assessed as reduction in cell viability measured after 72 hrs by SRB assay. It counts as functional, cell-based. Particulars: DU-145, 72 h.

Active and inactive are the calls of the source. No cut-off for these calls is given here.

With `C[C@H]1O[C@@H](O[C@H]2[C@@H](O)C[C@H](O[C@H]3[C@@H](O)C[C@H](O[C@H]4CC[C@@]5(C)[C@H](CC[C@@H]6[C@@H]5C[C@@H](O)[C@]5(C)[C@@H](C7=CC(=O)OC7)CC[C@]65O)C4)O[C@@H]3C)O[C@@H]2C)C[C@H](O)[C@@H]1O` [DIGOXIN], the Activity entry in series [1] is recorded as “Toxic”. Further, the inhibition entry in series [2] was “Active”.
One may read the IC50 as the concentration that inhibits the measured activity by half. Regarding `CC(=O)O[C@H]1C(=O)[C@@]2(C)[C@H]([C@H](OC(=O)c3ccccc3)[C@]3(O)C[C@H](OC(=O)[C@H](O)[C@@H](NC(=O)c4ccccc4)c4ccccc4)C(C)=C1C3(C)C)[C@]1(OC(C)=O)CO[C@@H]1C[C@@H]2O` [PACLITAXEL], the IC50 with MDA-MB-231 was determined as 100 nM; in the series on HT-29 it was 2 nM; in the series on PC-3 it was 170 nM; with HeLa, 5 nM; in the series with DU-145 it was 4 nM.

The record behind these values is ChEMBL document CHEMBL4334445, “Caspase-Dependent Apoptosis in Prostate Cancer Cells and Zebrafish by Corchorusoside C from Streptocaulon juventas” (J Nat Prod, 2019).
